Measurements of several laboratories.
Each line is one published result; the experiments were not run side by side.
Organism: Salmonella enterica
Observed: microbial growth

| Compound | assay | test system | setting | MIC |
| --- | --- | --- | --- | --- |
| CCCCCCCCCCCC(=O)OC[C@H]1O[C@@H](n2cc(C)c(=O)[nH]c2=O)C[C@@H]1O | broth dilution | TYPHI |  | 1 µg/mL |
| CO/N=C(\C(=O)N[C@@H]1C(=O)N2C(C(=O)O)=C(CSC(=O)c3ccco3)CS[C@H]12)c1csc(N)n1 |  | ENTERITIDIS | 20 h, pH 5.5 | 1 µg/mL |
| C[C@H]1[C@H](NC(=O)/C(=N\OC(C)(C)C(=O)O)c2csc(N)n2)C(=O)N1S(=O)(=O)O | agar dilution | TYPHI |  | ≤ 0.03 µg/mL |
| O=C(O)c1cn(C2CC2)c2cc(N3CCNCC3)c(F)cc2c1=O | broth dilution | TYPHI | 24 h | 62.5 µg/mL |
| O=C(N[C@H](CO)[C@H](O)c1ccc([N+](=O)[O-])cc1)C(Cl)Cl |  | CHOLERAESUIS | 20 h, pH 5.5 | 2 µg/mL |
| CC1(C)S[C@@H]2[C@H](NC(=O)[C@H](N)c3ccccc3)C(=O)N2[C@H]1C(=O)O | broth dilution | PARATYPHI | 16 h | 32 µg/mL |
| CO/N=C(\C(=O)N[C@@H]1C(=O)N2C(C(=O)O)=C(CSc3nc(=O)c(=O)[nH]n3C)CS[C@H]12)c1csc(N)n1 |  | CHOLERAESUIS | 20 h, pH 5.5 | 0.125 µg/mL |
| CC1=NN(CNc2ccc(Cl)cc2)C(=O)C1=NNn1c(-c2ccccc2)nc2ccccc2c1=O | broth dilution | PARATYPHI | 24 h | 103 µM |
| CS(=O)(=O)c1ccc([C@@H](O)[C@@H](CF)NC(=O)C(Cl)Cl)cc1 |  | CHOLERAESUIS | 20 h, pH 7 | 4 µg/mL |
| CC1=NN(CNc2ccc(C(=O)O)cc2)C(=O)C1=NNn1c(-c2ccccc2)nc2ccccc2c1=O | broth dilution | PARATYPHI | 24 h | 50.5 µM |
| CO[C@H]1O[C@H](COC(c2ccccc2)(c2ccccc2)c2ccccc2)[C@@H](OC(=O)c2ccc(C(C)(C)C)cc2)[C@H](OC(=O)c2ccc(C(C)(C)C)cc2)[C@H]1OC(=O)c1ccc(C(C)(C)C)cc1 | broth dilution | TYPHI |  | 2 µg/mL |
| [H]/N=C(/N)N[C@H]1[C@H](O)[C@@H](O)[C@H](O[C@@H]2O[C@@H](C)[C@](O)(C=O)[C@H]2O[C@@H]2O[C@@H](CO)[C@H](O)[C@@H](O)[C@@H]2NC)[C@@H](N/C(N)=N\[H])[C@@H]1O |  | CHOLERAESUIS | 20 h, pH 7 | 4100 µg/mL |
| O=C1NN=C(N=Cc2ccccc2)C1=NNn1c(-c2ccccc2)nc2ccccc2c1=O | broth dilution | PARATYPHI | 24 h | 114 µM |
| CCCCCCCCCCCC(=O)OC[C@H]1O[C@@H](n2cc(C)c(=O)[nH]c2=O)C[C@@H]1OC(=O)c1ccc(C(C)(C)C)cc1 | broth dilution | TYPHI |  | 0.5 µg/mL |
| O=C1NN=C(N=Cc2ccc(O)cc2O)C1=NNn1c(-c2ccccc2)nc2ccccc2c1=O | broth dilution | PARATYPHI | 24 h | 53.5 µM |
| CCn1cc(C(=O)O)c(=O)c2ccc(C)nc21 | broth dilution | TYPHI | 24 h | 15.6 µg/mL |
| CC(=O)NCN1N=C(C)C(=NNn2c(-c3ccccc3)nc3ccccc3c2=O)C1=O | broth dilution | PARATYPHI | 24 h | 59.9 µM |
| CCN1CCN(c2cc3c(cc2F)c(=O)c(C(=O)O)cn3C2CC2)CC1 |  | CHOLERAESUIS | 20 h, pH 7.2 | 0.0625 µg/mL |
| CC1=NN(CNc2ccccc2[N+](=O)[O-])C(=O)C1=NNn1c(-c2ccccc2)nc2ccccc2c1=O | broth dilution | PARATYPHI | 24 h | 50.4 µM |
| C[C@H]1COc2c(N3CCN(C)CC3)c(F)cc3c(=O)c(C(=O)O)cn1c23 | agar dilution | TYPHI |  | ≤ 0.03 µg/mL |
